Screens deposited in PubChem BioAssay by several laboratories.
MEKK2 mut-MEK5 – MEK5 binding signal on mutant MEKK2 PB1, primary screen, biochemical, multiplex bead flow cytometry, Alexa488-MEK5; Alexa488-MEK5 binding to MEKK2 mutant; percent response, % at 10 µM; actives 0.35% (n = 290,000); AID 1530, 2009; in the data active = percent response above about 24%, passing the limit was not always enough
MEKK2wt PB1 HTS – modulators of MEK5 binding to wildtype MEKK2, primary screen, biochemical, multiplex bead flow cytometry, Alexa488-MEK5; Alexa488-MEK5 binding to MEKK2 WT; actives lie on both sides; binding response (% of control), % at 10 µM; actives 1.1% (n = 290,000); in the data active = binding response below about 67% or above about 130%
UBC13 polyUb – UBC13 polyubiquitin chain formation inhibitors, primary screen, biochemical, TR-FRET, uHTS; inhibition, % at 20 µM; Ubiquitin-conjugating enzyme E2 N (Homo sapiens), P61088; actives 0.47% (n = 330,000); AID 485273, 2010; in the data active = inhibition above about 45%, passing the limit was not always enough
Target sequence (P61088 whole entry, looked up): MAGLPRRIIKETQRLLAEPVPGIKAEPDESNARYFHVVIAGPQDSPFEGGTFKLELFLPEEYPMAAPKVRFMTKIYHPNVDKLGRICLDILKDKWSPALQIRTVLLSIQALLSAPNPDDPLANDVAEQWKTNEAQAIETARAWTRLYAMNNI
Apaf1 inhib – inhibitors of human Apaf-1 apoptosome, primary screen, biochemical, DEVD-Rh110 fluorescence, uHTS; reconstituted apoptosome caspase-3 activity; inhibition, % at 20 µM; actives 0.71% (n = 330,000); AID 489030, 2010; active = inhibition of at least 40% at 20 µM;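 also: plate controls were DMSO wells for no effect and DEVD-CHO caspase inhibitor wells for full effect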
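Material: reconstituted apoptosome with Apaf-1, cytochrome c, caspase-9, procaspase-3, dATP / Buffer or medium: pH 7.5 Hepes buffer with CHAPS, BSA, DTT / Also added: cytochrome c with DEVD-Rh110 / Schedule: compound with Apaf-1, dATP, procaspase-3 30 min, then 50 min reaction, room temperature / Technique: rhodamine 110 fluorescence at Ex 480/Em 540 nm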
UCH37 inh – inhibitors of human UCH37 deubiquitinase, primary screen, biochemical, Ub-AMC cleavage, fluorescence. AID 588478, 2011. inhibition, % (no concentration beside the values). actives 0.33% (n = 330,000). Ubiquitin carboxyl-terminal hydrolase isozyme L5 (Homo sapiens), Q9Y5K5. purified proteasome/UCH37;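 active = mean inhibition over replicate wells above about 20%, limit read from the data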;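 also: 0% = compound-free wells with enzyme and 100% = wells lacking proteasome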
Target sequence (Q9Y5K5 whole entry, looked up): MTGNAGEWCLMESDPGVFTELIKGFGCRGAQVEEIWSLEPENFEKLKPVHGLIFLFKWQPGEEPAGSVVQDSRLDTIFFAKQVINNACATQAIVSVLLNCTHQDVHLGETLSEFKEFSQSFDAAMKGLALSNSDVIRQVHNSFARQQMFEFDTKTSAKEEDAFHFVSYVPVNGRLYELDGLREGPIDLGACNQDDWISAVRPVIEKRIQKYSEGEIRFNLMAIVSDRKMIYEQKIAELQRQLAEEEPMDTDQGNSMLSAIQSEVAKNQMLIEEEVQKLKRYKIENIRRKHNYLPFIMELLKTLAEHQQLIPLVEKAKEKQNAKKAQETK
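Test system – human UCH37 enzyme supplied as purified proteasome complex · Incubation – 30 min preincubation with enzyme, 25 min cleavage at room temperature · Detection – AMC fluorescence from Ub-AMC cleavage, excitation 355 nm, emission 460 nm · Benchmarks – no-proteasome wells (full inhibition) and compound-free wells (no inhibition)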
MEKK3 PB1 HTS – modulators of MEKK3-MEK5 PB1 binding, primary screen, biochemical, wildtype MEKK3, multiplex bead flow cytometry, Alexa488-MEK5 | Mitogen-activated protein kinase kinase kinase 3 (Homo sapiens), Q99759 | actives 1.4% (n = 290,000) | binding response (% of control), % at 10 µM | bead-based flow cytometry, Alexa488-MEK5 binding to MEKK3; actives lie on both sides; 0 = blocked by unlabeled MEK5, 100 = vehicle;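 active = binding response more than 3 SD above or below the average of its plate-row segment, actives on both sides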;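 also: Alexa488 bead fluorescence after subtracting the streptavidin-only scavenger bead signal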
Casp3 counter – CASP3 inhibitor validation, counterassay for project on UBE2N polyubiquitination blockers, biochemical, one dose. shares compounds with UBC13 polyUb. Recombinant caspase-3, Caspase-Glo 3/7 luminescence, 60 min. inhibition, % at 20 µM. actives 4% (n = 1,400);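 active = mean inhibition across replicates above about 26%, limit read from the data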;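 also: plate controls were DMSO with caspase-3 for no effect and DMSO wells lacking enzyme for full effect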
Target sequence (P42574 whole entry, looked up): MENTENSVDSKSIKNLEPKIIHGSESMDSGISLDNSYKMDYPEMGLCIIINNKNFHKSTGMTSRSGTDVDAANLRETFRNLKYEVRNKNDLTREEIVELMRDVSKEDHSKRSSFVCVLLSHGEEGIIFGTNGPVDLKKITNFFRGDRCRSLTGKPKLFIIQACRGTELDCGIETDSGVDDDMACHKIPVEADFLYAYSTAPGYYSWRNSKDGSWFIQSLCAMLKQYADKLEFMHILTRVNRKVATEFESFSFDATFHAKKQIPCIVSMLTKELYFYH
UBC13 confirm – UBC13 polyubiquitination inhibitors, single-point retest, confirmation, biochemical, TR-FRET, single concentration; shares compounds with UBC13 polyUb; inhibition, % at 10 µM; actives 68% (n = 1,400); in the data active = inhibition above about 45%
Apaf-1 inh conf2 – Apaf-1 inhibitors, single-dose retest, confirmation, biochemical, fluorescence, DEVD-Rh110, 20 µM | shares compounds with Apaf1 inhib | reconstituted apoptosome, caspase-3 DEVD-Rh110 fluorescence | inhibition, % at 20 µM | actives 25% (n = 1,800) | AID 504614, 2011;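 active = mean inhibition of at least 40% at 20 µM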;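 also: plate controls were DMSO wells for no effect and DEVD-CHO caspase inhibitor control wells for full effect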
Rh110 quench – Rh110 fluorescence interference by putative Apaf-1 inhibitors, confirmation, artefact control for Apaf-1 inhibitor project, biochemical, 20 µM; activation (fluorescence interference), % at 20 µM; 1,800 tested, under 10 active; shares compounds with Apaf1 inhib; quenched caspase reaction;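 active = signal rise of 40% or more at 20 µM, treated as a fluorescence artifact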
Fluor interf inh – fluorescence interference of Apaf-1 inhibitor hits, dose response, artefact control for Apaf-1 inhibitor project; shares compounds with Apaf1 inhib; fluorescence interference counterscreen, Apaf-1 assay format; IC50, µM; 460 tested, under 10 active; call rule not given here
An asterisk follows results filed as active; x = no result given. In the library only some 3% were active in any assay of this set; here they are far more common.

SMILES | MEKK2 mut-MEK5 | MEKK2wt PB1 HTS | UBC13 polyUb | Apaf1 inhib | UCH37 inh | MEKK3 PB1 HTS | Casp3 counter | UBC13 confirm | Apaf-1 inh conf2 | Rh110 quench | others
COc1ccc(C2=Nn3c(nnc3-c3ccccc3F)SC2)cc1OC1CCCC1 | x | x | 55.4* | 47.3* | x | x | 6.8 | 40.4 | 23.4 | 8.8
COc1cc2sc3ccc(C#CC4(O)CCCCC4)cc3c(=O)c2cc1OC | -6.0 | 91.0 | 14.0 | 3.1 | -2.5 | 101.0 | x | x | x | x
Cc1ccc(Cn2c(C(C)Nc3nc(-c4ccc(F)cc4)cs3)nc3cc(C(=O)NCCCO)ccc32)cc1 (stereo not given) | 1.0 | 100.0 | 40.9 | 13.2 | 4.9 | 98.0 | x | x | x | x
O=C(CN1CCc2ccccc2C1)Nc1cc(S(=O)(=O)N2CCOCC2)ccc1N1CCOCC1 | 2.0 | 99.0 | -9.5 | 19.6 | 3.9 | 116.0 | x | x | x | x
Cc1ccccc1C(=O)Nc1c(C(=O)N2CCCC2)cnn1-c1ccccc1 | -2.0 | 96.0 | 1.6 | -8.7 | 1.4 | 91.0 | x | x | x | x
CCN1CCN(S(=O)(=O)c2ccc(Cl)c(C(=O)N(C)Cc3cccs3)c2)CC1 | x | x | 48.8* | 57.8* | 0.9 | x | -3.0 | 54.6* | 31.2 | 1.1
COc1ccc(NS(=O)(=O)c2ccc(C)c(NC(=O)CN3C(=O)NC4(CCCC4)C3=O)c2)cc1 | x | x | 106.3* | 82.2* | 3.2 | x | -0.4 | 54.6* | 58.1* | 1.6 | Fluor interf inh=>100
N#Cc1cc2c(nc1SCC(=O)NCc1ccc3c(c1)OCO3)CCCCC2 | 2.0 | 102.0 | 4.3 | -2.3 | -0.5 | 102.0 | x | x | x | x
CC[C@@H](C)[C@@H]1CN([C@@H](C)CN2CCC[C@H]2CN2C(N)=NC[C@@H]2Cc2ccccc2)C(=N)N1CCc1ccc(Cl)c(Cl)c1 | x | x | 76.5* | 70.7* | 1.2 | x | 1.6 | 69.8* | 5.8 | 6.2
Cc1ccc(OCC(=O)N(Cc2cccs2)C2CCS(=O)(=O)C2)cc1C (stereo not given) | 5.0 | 100.0 | -3.9 | -17.0 | 6.4 | 105.0 | x | x | x | x
COc1cc2sc(-c3ccccc3OC)c(-c3ccc(OCCN4CCCCC4)cc3)c2cc1OC | x | x | 76.5* | 65.7* | x | x | -1.3 | 73.5* | 25.3 | 12.3
O=C(O)CC(C(=O)O)N1C(=O)/C(=C/C=C/c2ccco2)SC1=S (stereo not given) | -24.0 | 81.0 | 73.9* | 85.4* | 21.1* | 81.0 | 2.2 | 47.7* | 48.7* | 1.2 | Fluor interf inh=>100
O=C(NNC(=O)c1nn(-c2ccc(F)cc2)ccc1=O)c1ccc(C(F)(F)F)cc1 | -2.0 | 99.0 | 70.0* | -10.1 | 2.8 | 97.0 | 0.2 | 86.4* | x | x
CN(C)CCCN(C(=O)c1ccc(S(=O)(=O)N2CCc3ccccc3C2)cc1)c1nc2ccc(F)cc2s1 | 71.0* | 252.0* | 54.6* | 70.3* | x | 116.0 | 5.8 | 98.8* | 45.8* | 5.1 | Fluor interf inh=>100
CN(C)CCOc1ccc(-c2c(-c3ccsc3)sc3ccccc23)cc1 | x | x | 78.1* | 71.3* | x | x | -0.1 | 73.9* | 23.9 | 12.6
Cc1cc(N)c2cc(NC(=O)/C=C/c3ccccc3Cl)ccc2n1 | 117.0* | 252.0* | 117.1* | 64.3* | 10.2 | 104.0 | -0.8 | 128.8* | 77.4* | -3.4 | Fluor interf inh=>100
Cc1ccc(NC2=CC(=NS(=O)(=O)c3cccs3)c3ccccc3C2=O)cc1C | x | x | x | x | 3.7 | x | x | x | x | x
Cc1cccc(/C=N/NC(=O)NC2CCCCC2)c1 | -2.0 | 102.0 | 5.1 | 3.2 | x | 99.0 | x | x | x | x
CC1(C)NC(=O)N(CC(O)CN(Cc2ccccc2)Cc2ccccc2)C1=O (stereo not given) | 5.0 | 101.0 | -0.5 | 2.7 | 5.4 | 105.0 | x | x | x | x
CC1Cc2nc(SCC(=O)NCC3CCCO3)n(Cc3ccccc3)c(=O)c2S1 (stereo not given) | 7.0 | 97.0 | -4.4 | 4.5 | 9.7 | 92.0 | x | x | x | x
CN(C)c1ccc(N/C=C/C(=O)c2ccccc2)cc1 | 2.0 | 102.0 | -34.1 | 2.9 | 4.0 | 100.0 | x | x | x | x
CCOC(=O)c1cnc(-n2nc(C)cc2C)nc1N(C)C | -1.0 | 97.0 | -12.3 | 13.9 | 3.9 | 99.0 | x | x | x | x
CCN(CC)CCNC(=O)c1ccc(NC(=O)c2cn(-c3ccc(F)cc3)nc2-c2cccc(OC)c2)cc1 | 51.0* | 222.0* | 92.0* | 45.1* | 2.7 | 108.0 | -2.5 | 115.2* | 22.2 | 7.3
COCCn1c(=S)[nH]c2cc(C(=O)NCC3CCCO3)ccc2c1=O (stereo not given) | 5.0 | 108.0 | -2.2 | -10.4 | 2.9 | 108.0 | x | x | x | x
O=C(NC1C(=O)NNC1c1ccccc1)c1ccccc1 (stereo not given) | -4.0 | 97.0 | -1.5 | 19.8 | 3.1 | 94.0 | x | x | x | x
CC(C)(C)CC(C)(C)c1ccc(OCCOCC[N+](C)(C)Cc2ccccc2)cc1 | x | x | 92.3* | 81.7* | 4.1 | x | -2.6 | 90.7* | 43.2* | 20.9 | Fluor interf inh=>100
O=[N+]([O-])c1cccc(-c2ccc(C(=S)N3CCOCC3)o2)c1 | -8.0 | 92.0 | -8.0 | -10.8 | 5.9 | 91.0 | x | x | x | x
CN(C)C/C=C/C(=O)Nc1cccc(-c2c[nH]c3ncnc(Oc4ccc(NC(=O)CC(=O)Nc5ccc(F)cc5)cc4F)c23)c1 | x | x | 112.1* | 63.0* | 3.7 | x | 2.9 | 117.3* | 21.6 | 0.8
Cc1ccc(C)c(NC(=O)N2CCCCCC2)c1 | -2.0 | 97.0 | -3.0 | 3.4 | 0.9 | 101.0 | x | x | x | x
COc1ccc(NS(=O)(=O)c2cc(C(=O)N3CCC3)ccc2C)cc1 | x | x | 71.4* | 47.5* | 5.7 | x | 2.6 | 77.3* | 12.8 | 3.5
